From article PMC11225362 (iScience, 2024)
Values joined by “and” are separate entries in the source; they are usually repeats but may differ in a detail not shown here. Equal values may be shown once. “Also recorded” adds a separate entry of the source. Values belong to the compound of their own block, whether it stands above or below them.

Legend:
[1] = target: human constitutive 20S proteasome (Homo sapiens, UniProt P25787+P60900); experiment: Fluorogenic small peptide assay with purified 20S proteasome; type: biochemical; conditions: for EC200 (concentration at which degradation rate is enhanced 2-fold, 200%): equimolar mixture of Suc-LLVY-AMC, Z-LLE-AMC, Boc-LRR-AMC, mean ± SD, n = 3
Outline: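 Human constitutive 20S proteasome (0.5 nM) in 38 mM Tris, 100 mM NaCl, pH 7.8 was preincubated 20 min at 37°C with test compound (3.75–30 μM, or 9 points 0.16–30 μM) in DMSO (2% final). Suc-LLVY-, Z-LLE- and Boc-LRR-AMC were added at 6.67 μM final each. AMC release (380/460 nm) was read at 37°C for 1 h. Hydrolysis rate was expressed relative to vehicle, and EC200 was taken as the 2-fold-rate concentration.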

[2] = test system: A53T α-synuclein in HEK-293T cells; experiment: A53T α-synuclein levels in transfected HEK-293T cells; type: cell-based; conditions: for α-synuclein remaining: 0.75 μM, A53T α-synuclein; for A53T α-synuclein remaining: vs DMSO
[3] = test system: ubiquitin in HEK-293T cells; experiment: Ubiquitin levels in unmodified HEK-293T cells; type: cell-based; conditions: for levels of ubiquitin: 10 μM
Outline: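 Untransfected HEK-293T cells were treated with 10 μM test compound, DMSO vehicle, or 100 nM bortezomib. Ubiquitin levels were visualized and quantified by immunoblotting relative to vehicle.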

[4] = target: T1, purified 20S proteasome (Homo sapiens, UniProt P25787+P60900); experiment: Purified α-synuclein digestion with 20S proteasome; type: biochemical; conditions: 10 nM 20S, 300 nM α-synuclein, 3.5 h, 37°C
Outline: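 Purified human 20S proteasome (10 nM final) in 50 mM HEPES, 5 mM DTT, pH 7.2 was preincubated 45 min at 37°C with test compound in DMSO or DMSO alone. Purified α-synuclein (300 nM final) was added, and digestion ran 3.5 h at 37°C. GAPDH (0.5 μM) served as loading control. Samples were boiled 15 min in SDS buffer and immunoblotted with anti-α-synuclein (1:1333).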

[5] = target: T1, purified 20S proteasome; experiment: Purified p25α digestion with 20S proteasome; type: biochemical; conditions: 10 μM compound; 7.5 nM 20S, 500 nM p25α, 3 h
Outline: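 20S proteasome (7.5 nM final) in 120 mM NaCl, 50 mM Tris, 0.1% β-mercaptoethanol, pH 7.2 was exposed to 10 μM test compound or DMSO for 30 min at 37°C. Purified p25α was pretreated with 100 μM DTE for 30 min at room temperature, then added at 500 nM final for 3 h. GAPDH (0.5 μM) was the loading control. Samples were boiled in SDS buffer and immunoblotted.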

[6] = test system: p25α in HEK-293T cells; experiment: p25α levels in transfected HEK-293T cells; type: cell-based; conditions: 10 μM, 16 h
Outline: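 HEK-293T cells were transiently transfected with TPPP/p25α and A53T α-synuclein plasmids, and protein was expressed for 48 h. Cells were then treated 16 h with 10 μM test compound, DMSO, or 30 nM bortezomib as control. p25α was quantified by immunoblot in triplicate.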

[7] = test system: p25α in PC12 cells; experiment: p25α levels in PC12 cells; type: cell-based, rat; conditions: 10 μM
[8] = test system: A53T α-synuclein in HEK-293T cells; experiment: A53T α-synuclein levels in HEK-293T cells pre-treated with Bafilomycin A1; type: cell-based; conditions: 10 μM after 1 h pre-treatment with 500 nM Bafilomycin A1, HEK-293T
Outline: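 HEK-293T cells transiently expressing A53T α-synuclein (48 h expression) were pretreated with 500 nM bafilomycin A1 and exposed to 10 μM test compound. α-Synuclein levels were then determined by SDS-PAGE immunoblotting with anti-α-synuclein (1:1333).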

[9] = test system: proteasome activity in PC12 cells; type: cell-based, rat; conditions: 3 μM, 72 h; co-transfected PC12; untreated model 8%
Outline: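 PC12 cells (RPMI 1640 with 5% FBS and 10% horse serum) were strained and plated at 2,500 cells/well in 384-well plates. Cells were co-transfected with 0.5 μg A53T α-synuclein and 0.1 μg p25α plasmids for 24 h. They were then treated with 3 μM test compound or DMSO (0.03% final) for 72 h. Proteasome Glo reagent was added and luminescence recorded.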

[10] = test system: PC12 cells; type: cell-based, rat; conditions: 3 μM, 72 h; co-transfected PC12; untreated model 25%

EC200 (concentration at which degradation rate is enhanced 2-fold, 200%) [1]: 9.0 µM
Compound: 3-(2,3-dihydro-4H-benzo[b][1,4]oxazin-4-yl)-N,N-bis(4-fluorophenyl)propenamide [Compound 11]

Compound: CC(C)C[C@H](NC(=O)[C@H](Cc1ccccc1)NC(=O)c1cnccn1)B(O)O [BTZ, Bortezomib, reference compound]
increase of A53T α-synuclein levels ([2]; 30 nM, 16 h): 148% and 135% | ubiquitin as compared to the vehicle ([3]; 100 nM): 298%

EC200 (concentration at which degradation rate is enhanced 2-fold, 200%) [1]: 1.6 µM | α-synuclein remaining ([4]; 5 μM compound): 45% | α-synuclein remaining ([4]; 15 μM compound): 28% | p25α remaining compared to DMSO treated samples [5]: 29%
Compound: O=C(CCn1c2ccccc2c2ccccc21)N(c1ccc(F)cc1)c1ccc(F)cc1 [Compound 1, 3-(9H-carbazol-9-yl)-N,N-bis(4-fluorophenyl)propanamide]
α-synuclein remaining [2]: 55% | decrease of A53T α-synuclein ([2]; 1 μM, 16 h): 67% | A53T α-synuclein remaining ([2]; 1 μM, 16 h): 64% | A53T α-synuclein remaining ([2]; 15 μM, 16 h): 21% | reduction of p25α [6]: 45% | p25α remaining [7]: 40% | A53T α-synuclein remaining [8]: 16% | levels of ubiquitin [3]: didn’t impact the levels of ubiquitin significantly | proteasome activity remaining [9]: 29%

EC200 (concentration at which degradation rate is enhanced 2-fold, 200%) [1]: 3.8 µM
Compound: O=C(Cn1c2ccccc2c2ccccc21)N(c1ccc(F)cc1)c1ccc(F)cc1 [Compound 2, 2-(9H-carbazol-9-yl)-N,N-bis(4-fluorophenyl)acetamide]

EC200 (concentration at which degradation rate is enhanced 2-fold, 200%) [1]: 0.9 µM | α-synuclein remaining ([4]; 15 μM compound): 33%
Compound: O=C(CCn1c2ccccc2c2ccc(Cl)cc21)N(c1ccc(F)cc1)c1ccc(F)cc1 [Compound 3, 3-(2-chloro-9H-carbazol-9-yl)-N,N-bis(4-fluorophenyl)propanamide]

EC200 (concentration at which degradation rate is enhanced 2-fold, 200%) [1]: 3.8 µM
Compound: O=C(CCn1c2ccccc2c2ccncc21)N(c1ccc(F)cc1)c1ccc(F)cc1 [Compound 5, N,N-bis(4-fluorophenyl)-3-(9H-pyrido[3,4-b]indol-9-yl)propanamide]

EC200 (concentration at which degradation rate is enhanced 2-fold, 200%) [1]: 2.0 µM
Compound: O=C(Cn1c2ccccc2c2ccncc21)N(c1ccc(F)cc1)c1ccc(F)cc1 [Compound 6, N,N-bis(4-fluorophenyl)-2-(9H-pyrido[3,4-b]indol-9-yl)acetamide]

EC200 (concentration at which degradation rate is enhanced 2-fold, 200%) [1]: 7.5 µM
Compound: O=C(CCn1ccc2ccccc21)N(c1ccc(F)cc1)c1ccc(F)cc1 [Compound 7, N,N-bis(4-fluorophenyl)-3-(1H-indol-1-yl)propanamide]

EC200 (concentration at which degradation rate is enhanced 2-fold, 200%) [1]: 7.5 µM
Compound: O=C(Cn1ccc2ccccc21)N(c1ccc(F)cc1)c1ccc(F)cc1 [Compound 8, N,N-bis(4-fluorophenyl)-2-(1H-indol-1-yl)acetamide]

EC200 (concentration at which degradation rate is enhanced 2-fold, 200%) [1]: 1.6 µM
Compound: O=C(Cn1ccc2ccc(Cl)cc21)N(c1ccc(F)cc1)c1ccc(F)cc1 [Compound 10, 2-(6-chloro-1H-indol-1-yl)-N,N-bis(4-fluorophenyl)acetamide]

EC200 (concentration at which degradation rate is enhanced 2-fold, 200%) [1]: 8.0 µM
Compound: O=C(CN1CCOc2ccccc21)N(c1ccc(F)cc1)c1ccc(F)cc1 [Compound 12, 2-(2,3-dihydro-4H-benzo[b][1,4]oxazin-4-yl)-N,N-bis(4-fluorophenyl)acetamide]

EC200 (concentration at which degradation rate is enhanced 2-fold, 200%) [1]: 1.3 µM
Compound: O=C(CCn1c(=O)oc2ccccc21)N(c1ccc(F)cc1)c1ccc(F)cc1 [Compound 13, N,N-bis(4-fluorophenyl)-3-(2-oxobenzo[d]oxazol-3(2H)-yl)propanamide]

20S proteasome activation (in words) ([1]; fluorogenic peptide assay): abrogated all 20S proteasome activity
Compound: O=C(Cn1c(=O)oc2ccccc21)N(c1ccc(F)cc1)c1ccc(F)cc1 [Compound 14, N,N-bis(4-fluorophenyl)-2-(2-oxobenzo[d]oxazol-3(2H)-yl)acetamide]
A53T α-synuclein remaining ([2]; 15 μM, 16 h): no significant effect on degradation; also recorded: no impact on the levels of A53T α-synuclein

Compound: CN(C)CCC(=O)N(c1ccc(F)cc1)c1ccc(F)cc1 [Compound 19, 3-(dimethylamino)-N,N-bis(4-fluorophenyl)propanamide]
p25α remaining compared to DMSO treated samples [5]: didn’t show significant impact on the rate of p25α degradation | reduction of p25α [6]: didn’t impact the levels of p25α | levels of ubiquitin [3]: didn’t impact the levels of ubiquitin significantly

α-synuclein remaining ([4]; 5 μM compound): 60% | α-synuclein remaining ([4]; 15 μM compound): 40%
Compound: CCOC(=O)[C@]1(c2ccccc2)N=C(c2ccc(OC)cc2)N(Cc2ccccc2)[C@@H]1c1ccc(NCc2ccccc2)cc1 [TCH-165, reference compound]
A53T α-synuclein remaining ([2]; 10 μM, 16 h): 52% and 40%

EC200 (concentration at which degradation rate is enhanced 2-fold, 200%) [1]: 1.2 µM | α-synuclein remaining ([4]; 5 μM compound): 58% | α-synuclein remaining ([4]; 15 μM compound): 33% | p25α remaining compared to DMSO treated samples [5]: 28%
Compound: N,N-bis(4-fluorophenyl)-2-(2-methyl-9H-carbazol-9-yl)acetamide [Compound 4]
α-synuclein remaining [2]: 72% | A53T α-synuclein remaining ([2]; 5 μM, 16 h): 30% | A53T α-synuclein remaining ([2]; 10 μM, 16 h): 14% | A53T α-synuclein remaining ([2]; 15 μM, 16 h): 11% | reduction of p25α [6]: non-significant | p25α remaining [7]: 67% | A53T α-synuclein remaining [8]: 28% | levels of ubiquitin [3]: didn’t impact the levels of ubiquitin significantly | cell viability [10]: 75% | proteasome activity remaining [9]: 34%
